Assay results as given in ChEMBL document CHEMBL2010643 (Bioorg Med Chem Lett, 2012).
The source made the active and inactive calls. The calls are words filed in the database; no cut-off is given here.

Tests used:
Mus musculus [1] = assay: Inhibition of LRRK2 phosphorylation at Ser935 in C57BL/6 mouse spleen at 50 mg/kg, po administered for 8 hrs followed by 2 hrs dosing; assay type: functional, organism-based; parameters: dose 50 mg/kg
How it was run: (§1)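 Mice were dosed by oral gavage at 10 or 50 mg/kg. Brain, spleen and kidney were collected. Endogenous LRRK2 was resolved by SDS–PAGE and blotted with phospho-specific antibodies to Ser910 and Ser935 and with an antibody to total LRRK2.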

[2] = target: Serine/threonine-protein kinase N2 (Homo sapiens) (UniProt Q16513); assay: Inhibition of PRK2 assessed as residual activity at 10 uM relative to control
[3] = target: Leucine-rich repeat serine/threonine-protein kinase 2 (Mus musculus) (UniProt Q5S006); assay: Inhibition of wild type LRRK2 phosphorylation at Ser910 in mouse 3T3 cells after 90 mins by Western blot analysis; assay type: cell-based
How it was run: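 Mouse Swiss 3T3 cells treated with DMSO or increasing inhibitor concentrations for 90 min. Endogenous LRRK2 in lysates immunoblotted with purified phospho-specific antibodies to Ser910 and Ser935 and with a total LRRK2 antibody. Blots done in duplicate, representative of at least two independent experiments.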

[4] = target: RAC-alpha serine/threonine-protein kinase (Homo sapiens) (UniProt P31749); assay: Inhibition of PKBalpha assessed as residual activity at 1 uM relative to control
[5] = target: Mitogen-activated protein kinase 13 (Homo sapiens) (UniProt O15264); assay: Inhibition of p38delta MAPK assessed as residual activity at 1 uM relative to control
How it was run: (§2)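 Radioactivity-based enzymatic kinase assays run across a 124-kinase profiling panel (Dundee), reporting the remaining kinase activity relative to a control.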

Mus musculus [6] = assay: Inhibition of LRRK2 phosphorylation at Ser910 in C57BL/6 mouse brain at 10 to 50 mg/kg, po administered for 8 hrs followed by 2 hrs dosing; assay type: functional, organism-based; how it was run: as §1
[7] = target: Serine/threonine-protein kinase PLK1 (Homo sapiens) (UniProt P53350); assay: Inhibition of PLK1 assessed as residual activity at 1 uM relative to control
[8] = target: Maternal embryonic leucine zipper kinase (Homo sapiens) (UniProt Q14680); assay: Inhibition of MELK assessed as residual activity at 1 uM relative to control
[9] = target: Mitogen-activated protein kinase 13 (Homo sapiens) (UniProt O15264); assay: Inhibition of p38delta MAPK assessed as residual activity at 10 uM relative to control; how it was run: as §2
[10] = target: Insulin receptor-related protein (Homo sapiens) (UniProt P14616); assay: Inhibition of IRR assessed as residual activity at 10 uM relative to control
[11] = target: Protein-tyrosine kinase 6 (Homo sapiens) (UniProt Q13882); assay: Inhibition of BRK assessed as residual activity at 1 uM relative to control
[12] = target: Cyclin-dependent kinase 2/cyclin A (Homo sapiens) (UniProt P24941+P20248+P78396); assay: Inhibition of CDK2-Cyclin A assessed as residual activity at 10 uM relative to control; assay type: protein-complex assay
[13] = target: T1, Leucine-rich repeat serine/threonine-protein kinase 2 (Homo sapiens, UniProt Q5S007); assay: Inhibition of wild-type LRRK2 phosphorylation at Ser910 expressed in HEK293 cells at 0.1 to 0.3 uM after 90 mins by immunoblot analysis; assay type: cell-based
How it was run: (§3)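 HEK293 cells stably expressing wild-type GFP-LRRK2 exposed to DMSO or increasing inhibitor concentrations for 90 min. Lysates immunoblotted for LRRK2 phosphorylated at Ser910 and Ser935 and for total LRRK2.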

[14] = target: Serine/threonine-protein kinase PAK 4 (Homo sapiens) (UniProt O96013); assay: Inhibition of PAK4 assessed as residual activity at 1 uM relative to control
Mus musculus [15] = assay: Inhibition of LRRK2 phosphorylation at Ser910 in C57BL/6 mouse spleen at 10 mg/kg, po administered for 8 hrs followed by 2 hrs dosing; assay type: functional, organism-based; parameters: dose 10 mg/kg; how it was run: as §1
[16] = target: Mitogen-activated protein kinase 14 (Homo sapiens) (UniProt Q16539); assay: Inhibition of p38alpha MAPK assessed as residual activity at 10 uM relative to control; how it was run: as §2
Mus musculus [17] = assay: Inhibition of LRRK2 phosphorylation at Ser935 in C57BL/6 mouse spleen at 10 mg/kg, po administered for 8 hrs followed by 2 hrs dosing; assay type: functional, organism-based; parameters: dose 10 mg/kg; how it was run: as §1
Brain = assay: AUClast in Swiss albino mouse brain at 10 mg/kg, po; assay type: ADME, organism-based; parameters: time 0 - last, dose 10 mg/kg, route oral; conditions: in vivo
How it was run: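 Male Swiss Albino mice were given a single dose, either intravenous at 1 mg/kg or oral at 10 mg/kg. AUClast was measured in plasma and in brain. Half-life, plasma clearance, volume of distribution and oral bioavailability were derived from the plasma data.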

[18] = target: Glycogen synthase kinase-3 beta (Homo sapiens) (UniProt P49841); assay: Inhibition of GSK3b assessed as residual activity at 1 uM relative to control
How it was run: (§4)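 Standard radioactivity-based enzymatic assays were run across a 124-kinase panel (Dundee profiling), with compound at 1 µM. Kinase activity was expressed relative to control.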

[19] = target: Mitogen-activated protein kinase kinase kinase 1 (Homo sapiens) (UniProt Q13233); assay: Inhibition of MEKK1 assessed as residual activity at 10 uM relative to control
[20] = target: Proto-oncogene tyrosine-protein kinase Src (Homo sapiens) (UniProt P12931); assay: Inhibition of Src assessed as residual activity at 10 uM relative to control
[21] = target: Glycogen synthase kinase-3 beta (Homo sapiens) (UniProt P49841); assay: Inhibition of GSK3b assessed as residual activity at 10 uM relative to control
[22] = Volume of distribution at steady state in Swiss albino mouse at 1 mg/kg, iv; assay type: ADME, organism-based; parameters: dose 1 mg/kg, route intravenous; conditions: in vivo, read-out: Vdss
How it was run: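 Male Swiss Albino mice given a single intravenous dose of 1 mg/kg (oral arm 10 mg/kg). Plasma and brain exposure measured, and steady-state volume of distribution derived from the plasma profile.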

[23] = target: Serine/threonine-protein kinase PAK 4 (Homo sapiens) (UniProt O96013); assay: Inhibition of PAK4 assessed as residual activity at 10 uM relative to control
Mus musculus [24] = assay: Inhibition of LRRK2 phosphorylation at Ser910 in C57BL/6 mouse kidney at 10 mg/kg, po administered for 8 hrs followed by 2 hrs dosing; assay type: functional, organism-based; parameters: dose 10 mg/kg; how it was run: as §1
[25] = target: Receptor-interacting serine/threonine-protein kinase 2 (Homo sapiens) (UniProt O43353); assay: Inhibition of RIPK2 assessed as residual activity at 10 uM relative to control
[26] = target: Serine/threonine-protein kinase PAK 5 (Homo sapiens) (UniProt Q9P286); assay: Inhibition of PAK5 assessed as residual activity at 1 uM relative to control
[27] = target: Dual specificity tyrosine-phosphorylation-regulated kinase 2 (Homo sapiens) (UniProt Q92630); assay: Inhibition of DYRK2 assessed as residual activity at 1 uM relative to control; how it was run: as §4
[28] = target: Tyrosine-protein kinase BTK (Homo sapiens) (UniProt Q06187); assay: Inhibition of BTK assessed as residual activity at 1 uM relative to control; how it was run: as §4
[29] = target: Dual specificity mitogen-activated protein kinase kinase 1 (Homo sapiens) (UniProt Q02750); assay: Inhibition of MKK1 assessed as residual activity at 10 uM relative to control
[30] = target: T1, Leucine-rich repeat serine/threonine-protein kinase 2; assay: Inhibition of wild-type LRRK2 phosphorylation at Ser935 expressed in HEK293 cells at 0.1 to 0.3 uM after 90 mins by immunoblot analysis; assay type: cell-based; how it was run: as §3

T1 sequence (Q5S007 whole entry): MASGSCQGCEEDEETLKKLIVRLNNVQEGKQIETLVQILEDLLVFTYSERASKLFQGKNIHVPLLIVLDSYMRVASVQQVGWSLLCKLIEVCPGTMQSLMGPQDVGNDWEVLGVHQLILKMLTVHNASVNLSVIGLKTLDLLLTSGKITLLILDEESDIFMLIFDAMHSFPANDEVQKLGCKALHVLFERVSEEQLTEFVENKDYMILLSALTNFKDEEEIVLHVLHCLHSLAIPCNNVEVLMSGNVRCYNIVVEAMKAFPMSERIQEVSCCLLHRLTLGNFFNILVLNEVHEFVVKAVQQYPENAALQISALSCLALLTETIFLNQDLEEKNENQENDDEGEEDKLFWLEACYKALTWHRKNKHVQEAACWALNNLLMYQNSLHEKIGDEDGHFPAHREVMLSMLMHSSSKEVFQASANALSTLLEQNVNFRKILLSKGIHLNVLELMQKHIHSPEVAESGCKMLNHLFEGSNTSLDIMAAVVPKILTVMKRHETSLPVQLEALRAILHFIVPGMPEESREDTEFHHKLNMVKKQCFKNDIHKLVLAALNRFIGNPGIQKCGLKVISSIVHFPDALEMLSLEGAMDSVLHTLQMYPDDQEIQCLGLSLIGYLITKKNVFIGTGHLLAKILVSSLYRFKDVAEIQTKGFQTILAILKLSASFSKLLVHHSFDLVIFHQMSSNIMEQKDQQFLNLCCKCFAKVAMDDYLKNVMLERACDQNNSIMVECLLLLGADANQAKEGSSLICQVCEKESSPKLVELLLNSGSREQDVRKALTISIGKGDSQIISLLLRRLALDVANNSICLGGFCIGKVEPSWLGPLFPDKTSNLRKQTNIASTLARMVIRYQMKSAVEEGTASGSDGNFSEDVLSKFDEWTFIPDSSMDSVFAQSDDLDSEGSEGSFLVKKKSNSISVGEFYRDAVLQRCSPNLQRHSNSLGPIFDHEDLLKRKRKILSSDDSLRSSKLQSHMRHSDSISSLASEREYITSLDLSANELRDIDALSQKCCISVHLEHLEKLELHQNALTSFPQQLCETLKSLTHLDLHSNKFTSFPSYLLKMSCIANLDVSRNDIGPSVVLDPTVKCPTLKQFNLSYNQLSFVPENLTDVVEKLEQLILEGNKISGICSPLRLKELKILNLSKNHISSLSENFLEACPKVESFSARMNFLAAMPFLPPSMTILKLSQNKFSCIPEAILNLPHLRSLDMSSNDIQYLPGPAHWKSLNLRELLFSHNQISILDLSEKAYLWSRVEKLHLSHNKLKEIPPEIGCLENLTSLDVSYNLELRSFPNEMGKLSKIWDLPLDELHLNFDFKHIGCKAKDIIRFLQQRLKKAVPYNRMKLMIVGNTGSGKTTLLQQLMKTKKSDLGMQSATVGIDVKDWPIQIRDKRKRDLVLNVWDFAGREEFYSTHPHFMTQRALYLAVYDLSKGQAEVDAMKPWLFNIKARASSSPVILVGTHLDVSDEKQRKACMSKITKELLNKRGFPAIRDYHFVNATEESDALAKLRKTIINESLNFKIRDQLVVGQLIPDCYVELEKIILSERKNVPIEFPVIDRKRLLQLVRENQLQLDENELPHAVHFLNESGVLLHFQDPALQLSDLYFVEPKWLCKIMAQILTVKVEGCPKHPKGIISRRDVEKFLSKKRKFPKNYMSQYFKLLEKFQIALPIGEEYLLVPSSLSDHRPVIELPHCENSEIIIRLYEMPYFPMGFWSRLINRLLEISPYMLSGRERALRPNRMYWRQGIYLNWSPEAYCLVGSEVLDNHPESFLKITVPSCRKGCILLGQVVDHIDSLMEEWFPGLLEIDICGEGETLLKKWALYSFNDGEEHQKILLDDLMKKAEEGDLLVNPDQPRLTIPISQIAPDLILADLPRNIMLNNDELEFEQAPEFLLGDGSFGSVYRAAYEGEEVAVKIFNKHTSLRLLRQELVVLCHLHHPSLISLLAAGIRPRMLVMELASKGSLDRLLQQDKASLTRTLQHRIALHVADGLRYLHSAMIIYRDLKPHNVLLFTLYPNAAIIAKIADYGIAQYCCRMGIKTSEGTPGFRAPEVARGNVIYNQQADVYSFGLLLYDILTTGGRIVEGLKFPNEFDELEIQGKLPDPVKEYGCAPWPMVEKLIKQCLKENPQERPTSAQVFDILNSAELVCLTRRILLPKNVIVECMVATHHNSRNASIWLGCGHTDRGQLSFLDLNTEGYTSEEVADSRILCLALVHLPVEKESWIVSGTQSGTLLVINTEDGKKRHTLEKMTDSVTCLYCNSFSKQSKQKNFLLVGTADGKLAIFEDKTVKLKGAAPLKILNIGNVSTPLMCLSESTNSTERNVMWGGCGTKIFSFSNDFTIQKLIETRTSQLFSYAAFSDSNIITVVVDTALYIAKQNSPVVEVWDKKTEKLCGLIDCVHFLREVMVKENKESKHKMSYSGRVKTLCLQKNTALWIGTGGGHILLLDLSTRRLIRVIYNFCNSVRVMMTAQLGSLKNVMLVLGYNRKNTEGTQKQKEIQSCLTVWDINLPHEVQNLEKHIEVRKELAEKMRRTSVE
Chain of Mitogen-activated protein kinase 13 (Homo sapiens) (O15264 whole entry): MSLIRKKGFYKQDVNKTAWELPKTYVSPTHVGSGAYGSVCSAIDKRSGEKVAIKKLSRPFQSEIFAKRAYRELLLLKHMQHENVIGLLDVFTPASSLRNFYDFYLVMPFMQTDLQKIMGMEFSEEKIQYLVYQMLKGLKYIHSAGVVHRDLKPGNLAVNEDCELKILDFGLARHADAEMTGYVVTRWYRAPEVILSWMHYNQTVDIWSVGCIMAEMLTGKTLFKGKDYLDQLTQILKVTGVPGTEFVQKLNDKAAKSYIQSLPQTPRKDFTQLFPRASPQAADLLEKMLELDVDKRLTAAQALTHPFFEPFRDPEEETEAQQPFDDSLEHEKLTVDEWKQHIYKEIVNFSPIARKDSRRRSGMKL
Chain of Serine/threonine-protein kinase PAK 4 (Homo sapiens) (O96013 whole entry, looked up): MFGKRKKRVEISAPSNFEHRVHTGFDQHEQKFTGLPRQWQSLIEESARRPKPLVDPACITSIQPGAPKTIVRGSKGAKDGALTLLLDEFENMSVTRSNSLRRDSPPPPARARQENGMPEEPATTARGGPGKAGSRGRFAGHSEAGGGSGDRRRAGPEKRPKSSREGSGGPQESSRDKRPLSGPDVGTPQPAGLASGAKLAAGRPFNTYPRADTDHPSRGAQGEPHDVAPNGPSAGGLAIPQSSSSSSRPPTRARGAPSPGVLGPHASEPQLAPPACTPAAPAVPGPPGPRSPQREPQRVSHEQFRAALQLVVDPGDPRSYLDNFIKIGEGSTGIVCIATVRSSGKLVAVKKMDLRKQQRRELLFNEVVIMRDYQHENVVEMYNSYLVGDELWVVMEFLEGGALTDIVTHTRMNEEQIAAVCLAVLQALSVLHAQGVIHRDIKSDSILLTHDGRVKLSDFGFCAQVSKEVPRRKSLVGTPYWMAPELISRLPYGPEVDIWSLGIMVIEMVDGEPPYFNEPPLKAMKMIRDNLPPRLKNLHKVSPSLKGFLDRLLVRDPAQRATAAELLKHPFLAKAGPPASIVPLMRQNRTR
Chain of Glycogen synthase kinase-3 beta (Homo sapiens) (P49841 whole entry, looked up): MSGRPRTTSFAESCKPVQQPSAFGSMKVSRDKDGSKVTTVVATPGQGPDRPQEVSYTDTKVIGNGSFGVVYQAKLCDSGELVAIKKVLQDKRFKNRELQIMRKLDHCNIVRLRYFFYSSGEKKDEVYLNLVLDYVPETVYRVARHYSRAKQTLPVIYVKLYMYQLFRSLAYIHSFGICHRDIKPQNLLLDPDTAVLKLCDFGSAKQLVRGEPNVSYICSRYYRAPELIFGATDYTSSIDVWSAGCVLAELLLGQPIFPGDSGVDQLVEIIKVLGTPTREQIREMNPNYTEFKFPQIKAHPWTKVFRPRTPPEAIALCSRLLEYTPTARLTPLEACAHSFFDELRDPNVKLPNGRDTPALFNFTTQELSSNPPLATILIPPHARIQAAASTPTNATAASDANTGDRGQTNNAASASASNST
Chain of Tyrosine-protein kinase BTK (Homo sapiens) (Q06187 whole entry): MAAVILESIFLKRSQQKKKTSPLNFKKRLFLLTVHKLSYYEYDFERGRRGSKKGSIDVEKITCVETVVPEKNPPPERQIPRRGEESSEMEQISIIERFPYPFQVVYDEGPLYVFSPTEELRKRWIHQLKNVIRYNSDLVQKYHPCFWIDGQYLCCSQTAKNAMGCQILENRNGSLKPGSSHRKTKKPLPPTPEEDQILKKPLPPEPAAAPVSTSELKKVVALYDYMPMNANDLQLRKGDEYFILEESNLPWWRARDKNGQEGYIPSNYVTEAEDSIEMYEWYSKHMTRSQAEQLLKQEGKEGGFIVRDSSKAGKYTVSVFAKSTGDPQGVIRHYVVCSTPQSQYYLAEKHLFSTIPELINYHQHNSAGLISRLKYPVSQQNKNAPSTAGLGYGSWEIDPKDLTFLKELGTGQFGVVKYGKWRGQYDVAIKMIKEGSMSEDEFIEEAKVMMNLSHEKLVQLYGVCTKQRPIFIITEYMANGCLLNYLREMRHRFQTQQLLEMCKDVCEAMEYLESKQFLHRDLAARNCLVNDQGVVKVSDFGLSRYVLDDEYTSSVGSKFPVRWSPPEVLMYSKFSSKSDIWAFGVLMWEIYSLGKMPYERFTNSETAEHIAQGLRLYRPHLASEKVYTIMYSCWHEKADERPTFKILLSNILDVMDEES
Chain of Receptor-interacting serine/threonine-protein kinase 2 (Homo sapiens) (O43353 whole entry): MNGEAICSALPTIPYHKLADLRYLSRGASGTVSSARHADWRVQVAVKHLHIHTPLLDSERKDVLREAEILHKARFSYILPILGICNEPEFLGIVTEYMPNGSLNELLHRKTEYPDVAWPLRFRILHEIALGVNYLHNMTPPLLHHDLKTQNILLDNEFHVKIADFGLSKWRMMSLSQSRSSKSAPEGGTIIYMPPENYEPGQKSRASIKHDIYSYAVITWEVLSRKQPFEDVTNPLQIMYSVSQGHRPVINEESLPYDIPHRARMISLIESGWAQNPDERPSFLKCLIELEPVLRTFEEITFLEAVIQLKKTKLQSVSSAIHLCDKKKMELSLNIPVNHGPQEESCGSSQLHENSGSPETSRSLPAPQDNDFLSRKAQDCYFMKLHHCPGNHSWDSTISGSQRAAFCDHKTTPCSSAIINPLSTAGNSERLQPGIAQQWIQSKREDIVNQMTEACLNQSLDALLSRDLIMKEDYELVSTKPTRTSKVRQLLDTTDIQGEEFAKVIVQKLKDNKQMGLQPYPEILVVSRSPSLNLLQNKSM

Activity [2]: 18% | inhibition [3]: Dose-dependent effect | Activity [4]: 102% | Activity [5]: 94% | Activity [7]: 38% | Activity [8]: 71% | Activity [9]: 87% | Activity [10]: 66% | Activity [11]: 5% | Activity [12]: 38% | inhibition [13]: Active | Activity [14]: 75% | Activity [16]: 79% | AUClast (Brain): 14430 ng·h/mL | Activity [18]: 104% | Activity [19]: 104% | Activity [20]: 20% | Activity [21]: 92% | Vd [22]: 14.5 L/kg | Activity [23]: 44% | Activity [25]: 59% | Activity [26]: 66% | Activity [27]: 105% | Activity [28]: 53% | Activity [29]: 30% | inhibition [30]: Active
Compound: COc1cc(N2CCC(N3CCN(C)CC3)CC2)ccc1Nc1ncc(Cl)c(Nc2ccccc2S(=O)(=O)C(C)C)n1 [TAE-684]
inhibition (Mus musculus [1]): Active | inhibition (Mus musculus [6]): inactive | inhibition (Mus musculus [15]): Active | inhibition (Mus musculus [17]): Active | inhibition (Mus musculus [24]): Active
